# According to ChEMBL document CHEMBL1944582, “Pyrazolopyridine Inhibitors of B-Raf(V600E). Part 1: The Development of Selective, Orally Bioavailable, and Efficacious Inhibitors” (ACS Med Chem Lett, 2011):
# pEC50, pIC50: −log10 of the molar value.
# Test system: not listed separately
# Assay: Oral bioavailability in CD-1 mouse at 60 mg/kg as formulation of 25% SDD
# Assay type: ADME, organism-based
# Settings: in vivo; call rule not given here
# Outline: (§1)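 Oral dosing in mice used a 25% amorphous spray-dried dispersion on HPMCAS polymer, given at 10, 30, 60 and 100 mg/kg. Oral bioavailability (F) was determined at each dose.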
row,SMILES,bioavailability
1,CCCS(=O)(=O)Nc1ccc(Cl)c(C(=O)Nc2cnc3[nH]nc(OC)c3c2)c1F,19%

# Test system: not listed separately
# Assay: Oral bioavailability in CD-1 mouse at 30 mg/kg as a solution in 40% PEG400/10%ethanol/50% water
# Assay type: ADME, organism-based
# Settings: in vivo
row,SMILES,bioavailability
1,CCCS(=O)(=O)Nc1ccc(F)c(C(=O)Nc2cnc3[nH]nc(OC)c3c2)c1F,48%
2,CCCS(=O)(=O)Nc1ccc(Cl)c(C(=O)Nc2cnc3[nH]nc(OC)c3c2)c1F,53%
3,CCCS(=O)(=O)Nc1ccc(F)c(C(=O)Nc2cnc3[nH]ccc3c2)c1F,76%

# Test system: COLO 205
# Assay: Antitumor activity against human COLO205 cells xenografted in po dosed mouse assessed as tumor growth inhibition administered QD for 17 days
# Assay type: functional
# Settings: COLO 205, po, 408 h
# Outline: (§2)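 Mice with established Colo205 xenografts received the spray-dried dispersion orally at ascending doses once daily for 17 or 20 days. Tumor growth inhibition is expressed as percent of vehicle control, and ED50 and ED90 are given in mg/kg.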
SMILES,ED50,ED90
CCCS(=O)(=O)Nc1ccc(Cl)c(C(=O)Nc2cnc3[nH]nc(OC)c3c2)c1F,11 mg/kg,50 mg/kg

# Test system: Mus musculus
# Assay: Toxicity in human COLO205 cells xenografted mouse assessed as change in body weight at 125 mg/kg, po administered QD for 20 days
# Settings: in vivo, 480 h
row,SMILES,Activity
1,CCCS(=O)(=O)Nc1ccc(F)c(C(=O)Nc2cnc3[nH]nc(OC)c3c2)c1F,Non-toxic
2,CCCS(=O)(=O)Nc1ccc(Cl)c(C(=O)Nc2cnc3[nH]nc(OC)c3c2)c1F,Non-toxic

# Test system: not listed separately
# Assay: Aqueous solubility of the compound in phosphate buffer at pH 6.5 after 24 hrs by HPLC analysis
# Assay type: physicochemical
# Settings: not given
row,SMILES,solubility at 24 h
1,CCCS(=O)(=O)Nc1ccc(F)c(C(=O)Nc2cnc3[nH]nc(OC)c3c2)c1F,4 µg/mL
2,CCCS(=O)(=O)Nc1ccc(Cl)c(C(=O)Nc2cnc3[nH]nc(OC)c3c2)c1F,< 1 µg/mL
3,CCCS(=O)(=O)Nc1ccc(F)c(C(=O)Nc2cnc3[nH]ccc3c2)c1F,1 µg/mL

# Test system: not listed separately
# Assay: AUC in CD-1 mouse at 30 mg/kg, po
# Assay type: ADME, organism-based
# Set-up: dose 30 mg/kg, route oral
# Settings: plasma
# Outline: (§3)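 Single oral dose given to mice as a solution in 40% PEG400/10% ethanol/50% water, at 30 mg/kg or 100 mg/kg. Exposure is reported as AUC in μg h/mL.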
row,SMILES,AUC
1,CCCS(=O)(=O)Nc1ccc(F)c(C(=O)Nc2cnc3[nH]nc(OC)c3c2)c1F,190 µg·h/mL
2,CCCS(=O)(=O)Nc1ccc(Cl)c(C(=O)Nc2cnc3[nH]nc(OC)c3c2)c1F,1080 µg·h/mL
3,CCCS(=O)(=O)Nc1ccc(F)c(C(=O)Nc2cnc3[nH]ccc3c2)c1F,200 µg·h/mL

# Test system: not listed separately
# Assay: Oral bioavailability in CD-1 mouse at 10 mg/kg as formulation of 25% SDD
# Assay type: ADME, organism-based
# Settings: in vivo
# Outline: as §1
row,SMILES,bioavailability
1,CCCS(=O)(=O)Nc1ccc(Cl)c(C(=O)Nc2cnc3[nH]nc(OC)c3c2)c1F,53%

# Test system: not listed separately
# Assay: Volume of distribution in CD-1 mouse
# Assay type: ADME, organism-based
# Settings: in vivo
# Outline: (§4)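 Some compounds were also given intravenously to mice. Clearance is reported in mL/min/kg and volume of distribution in L/kg.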
row,SMILES,Vd
1,CCCS(=O)(=O)Nc1ccc(Cl)c(C(=O)Nc2cnc3[nH]nc(OC)c3c2)c1F,0.11 L/kg
2,CCCS(=O)(=O)Nc1ccc(F)c(C(=O)Nc2cnc3[nH]ccc3c2)c1F,0.2 L/kg

# Biological target: T1, Serine/threonine-protein kinase B-raf (Homo sapiens, UniProt P15056, V600E)
# Assay: Inhibition of B-Raf V600E mutant-mediated Erk phosphorylation in human A375 cells after 1 hr by fluorescence analysis
# Assay type: cell-based, A-375
# Settings: not given
# Outline: (§5)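 Cells were not stimulated, and inhibition was read against their basal ERK phosphorylation. This was the mechanistic cellular assay, run in both Malme-3M and A375 lines.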
# T1 sequence (P15056 2-766 V600E limits assumed): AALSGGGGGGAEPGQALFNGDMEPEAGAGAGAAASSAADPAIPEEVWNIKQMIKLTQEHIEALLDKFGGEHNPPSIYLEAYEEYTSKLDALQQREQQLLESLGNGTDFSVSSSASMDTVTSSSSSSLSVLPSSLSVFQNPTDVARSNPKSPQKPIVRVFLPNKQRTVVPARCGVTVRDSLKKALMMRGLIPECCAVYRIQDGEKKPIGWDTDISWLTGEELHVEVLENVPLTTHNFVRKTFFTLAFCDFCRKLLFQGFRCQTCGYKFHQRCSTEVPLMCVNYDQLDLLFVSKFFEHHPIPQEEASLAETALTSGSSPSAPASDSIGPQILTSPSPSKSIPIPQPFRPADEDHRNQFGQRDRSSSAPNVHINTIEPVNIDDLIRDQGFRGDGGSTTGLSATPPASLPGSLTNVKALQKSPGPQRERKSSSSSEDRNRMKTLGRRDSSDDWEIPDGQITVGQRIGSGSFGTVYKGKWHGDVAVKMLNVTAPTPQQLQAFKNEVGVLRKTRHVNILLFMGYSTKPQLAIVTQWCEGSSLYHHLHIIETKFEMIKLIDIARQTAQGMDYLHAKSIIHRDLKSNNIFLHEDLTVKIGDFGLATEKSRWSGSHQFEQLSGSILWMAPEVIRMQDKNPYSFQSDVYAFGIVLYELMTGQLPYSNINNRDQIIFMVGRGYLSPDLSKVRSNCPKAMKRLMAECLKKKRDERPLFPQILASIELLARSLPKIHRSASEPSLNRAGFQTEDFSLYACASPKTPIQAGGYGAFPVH
row,SMILES,pIC50
1,CCCS(=O)(=O)Nc1ccc(F)c(C(=O)Nc2cnc3[nH]nc(OC)c3c2)c1F,6.82
2,CCCS(=O)(=O)Nc1ccc(Cl)c(C(=O)Nc2cnc3[nH]nc(OC)c3c2)c1F,6.62
3,CCCS(=O)(=O)Nc1ccc(F)c(C(=O)Nc2cnc3[nH]ccc3c2)c1F,6.54

# Test system: not listed separately
# Assay: Oral bioavailability in CD-1 mouse at 100 mg/kg as formulation of 25% SDD
# Assay type: ADME, organism-based
# Settings: in vivo
# Outline: as §1
row,SMILES,bioavailability
1,CCCS(=O)(=O)Nc1ccc(Cl)c(C(=O)Nc2cnc3[nH]nc(OC)c3c2)c1F,13%

# Test system: Salmonella typhimurium
# Assay: Induction of mutagenesis in Salmonella Typhimurium by Ames test
# Assay type: toxicity, organism-based
# Settings: salmonella enterica subsp. enterica serovar typhimurium
row,SMILES,Activity
1,CCCS(=O)(=O)Nc1ccc(F)c(C(=O)Nc2cnc3[nH]nc(OC)c3c2)c1F,Non-toxic
2,CCCS(=O)(=O)Nc1ccc(Cl)c(C(=O)Nc2cnc3[nH]nc(OC)c3c2)c1F,Non-toxic

# Biological target: Voltage-gated inwardly rectifying potassium channel KCNH2 (Homo sapiens, UniProt Q12809)
# Assay: Inhibition of human Erg at 100 uM
# Settings: not given
# Chain of Voltage-gated inwardly rectifying potassium channel KCNH2 (Q12809 whole entry): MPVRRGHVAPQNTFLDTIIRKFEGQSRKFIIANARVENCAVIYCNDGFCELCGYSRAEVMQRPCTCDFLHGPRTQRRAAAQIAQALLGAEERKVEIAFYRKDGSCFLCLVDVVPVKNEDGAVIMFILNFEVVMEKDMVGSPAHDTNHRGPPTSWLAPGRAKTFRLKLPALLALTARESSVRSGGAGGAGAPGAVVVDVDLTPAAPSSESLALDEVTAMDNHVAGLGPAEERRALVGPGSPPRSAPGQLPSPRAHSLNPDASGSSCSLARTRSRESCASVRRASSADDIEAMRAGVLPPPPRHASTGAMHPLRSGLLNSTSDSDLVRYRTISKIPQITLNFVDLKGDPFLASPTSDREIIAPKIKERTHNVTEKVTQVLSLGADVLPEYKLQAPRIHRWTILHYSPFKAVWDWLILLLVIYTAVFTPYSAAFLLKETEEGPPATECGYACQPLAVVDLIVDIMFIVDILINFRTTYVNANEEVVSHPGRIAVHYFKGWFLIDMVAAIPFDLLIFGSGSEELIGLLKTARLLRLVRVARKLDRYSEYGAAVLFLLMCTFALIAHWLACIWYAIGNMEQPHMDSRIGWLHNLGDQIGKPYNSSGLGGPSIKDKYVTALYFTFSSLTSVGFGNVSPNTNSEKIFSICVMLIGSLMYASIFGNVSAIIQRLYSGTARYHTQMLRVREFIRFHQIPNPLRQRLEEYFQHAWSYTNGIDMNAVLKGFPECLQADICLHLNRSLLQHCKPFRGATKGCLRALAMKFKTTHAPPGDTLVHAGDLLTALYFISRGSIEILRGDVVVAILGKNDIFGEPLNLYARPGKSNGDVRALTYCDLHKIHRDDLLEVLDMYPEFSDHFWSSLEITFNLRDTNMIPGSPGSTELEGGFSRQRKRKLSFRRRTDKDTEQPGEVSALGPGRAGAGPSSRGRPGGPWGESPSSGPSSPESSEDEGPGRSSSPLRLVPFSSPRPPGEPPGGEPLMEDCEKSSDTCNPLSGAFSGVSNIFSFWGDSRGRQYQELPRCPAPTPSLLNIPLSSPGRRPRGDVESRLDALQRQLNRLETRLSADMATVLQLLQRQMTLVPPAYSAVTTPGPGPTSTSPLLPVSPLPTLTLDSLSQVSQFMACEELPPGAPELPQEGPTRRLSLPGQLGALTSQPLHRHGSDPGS
row,SMILES,inhibition (INH)
1,CCCS(=O)(=O)Nc1ccc(F)c(C(=O)Nc2cnc3[nH]nc(OC)c3c2)c1F,Not Active
2,CCCS(=O)(=O)Nc1ccc(Cl)c(C(=O)Nc2cnc3[nH]nc(OC)c3c2)c1F,Not Active

# Test system: not listed separately
# Assay: Clearance in CD-1 mouse
# Assay type: ADME, organism-based
# Settings: in vivo
# Outline: as §4
row,SMILES,clearance
1,CCCS(=O)(=O)Nc1ccc(Cl)c(C(=O)Nc2cnc3[nH]nc(OC)c3c2)c1F,1 mL/min/kg
2,CCCS(=O)(=O)Nc1ccc(F)c(C(=O)Nc2cnc3[nH]ccc3c2)c1F,1.9 mL/min/kg

# Test system: COLO 205
# Assay: Cytotoxicity against human COLO205 cells after 4 days by CellTiter-Glo assay
# Assay type: functional, cell-based
# Settings: COLO 205, 96 h
row,SMILES,pEC50
1,CCCS(=O)(=O)Nc1ccc(F)c(C(=O)Nc2cnc3[nH]nc(OC)c3c2)c1F,7.10
2,CCCS(=O)(=O)Nc1ccc(Cl)c(C(=O)Nc2cnc3[nH]nc(OC)c3c2)c1F,7.15

# Test system: COLO 205
# Assay: Antitumor activity against human COLO205 cells xenografted in po dosed mouse assessed as tumor growth inhibition administered QD for 20 days
# Assay type: functional
# Settings: COLO 205, po, 480 h
# Outline: as §2
SMILES,ED50,ED90
CCCS(=O)(=O)Nc1ccc(F)c(C(=O)Nc2cnc3[nH]nc(OC)c3c2)c1F,20 mg/kg,80 mg/kg

# Test system: not listed separately
# Assay: Oral bioavailability in CD-1 mouse at 2.5 to 80 mg/kg as formulation of 25% SDD
# Assay type: ADME, organism-based
# Settings: in vivo
# Outline: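 Oral bridging PK in mice used a 25% amorphous spray-dried dispersion on HPMCAS polymer at 2.5, 10, 40 and 80 mg/kg. Bioavailability (F) was derived per dose. The earlier solution vehicle was 40% PEG400/10% ethanol/50% water, with select intravenous dosing.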
row,SMILES,bioavailability
1,CCCS(=O)(=O)Nc1ccc(F)c(C(=O)Nc2cnc3[nH]nc(OC)c3c2)c1F,19%

# Test system: not listed separately
# Assay: Plasma protein binding in CD-1 mouse
# Assay type: ADME, cell-free
# Settings: read-out: PPB (converted)
row,SMILES,fraction unbound
1,CCCS(=O)(=O)Nc1ccc(F)c(C(=O)Nc2cnc3[nH]nc(OC)c3c2)c1F,0.026
2,CCCS(=O)(=O)Nc1ccc(Cl)c(C(=O)Nc2cnc3[nH]nc(OC)c3c2)c1F,0.009
3,CCCS(=O)(=O)Nc1ccc(F)c(C(=O)Nc2cnc3[nH]ccc3c2)c1F,0.021

# Biological target: T1, Serine/threonine-protein kinase B-raf
# Assay: Inhibition of full length human B-Raf V600E mutant expressed in baculovirus infected insect cells assessed as [gamma-33P]incorporation into MEK after 60 mins by scintillation counting
# Settings: not given
row,SMILES,pIC50
1,CCCS(=O)(=O)Nc1ccc(Cl)c(C(=O)Nc2cnc3[nH]nc(OC)c3c2)c1F,8.77
2,CCCS(=O)(=O)Nc1ccc(F)c(C(=O)Nc2cnc3[nH]ccc3c2)c1F,7.42

# Test system: not listed separately
# Assay: Inhibition of CYP450 at 25 uM
# Assay type: ADME
# Settings: not given
row,SMILES,inhibition (INH)
1,CCCS(=O)(=O)Nc1ccc(F)c(C(=O)Nc2cnc3[nH]nc(OC)c3c2)c1F,Not Active
2,CCCS(=O)(=O)Nc1ccc(Cl)c(C(=O)Nc2cnc3[nH]nc(OC)c3c2)c1F,Not Active

# Test system: not listed separately
# Assay: AUC in CD-1 mouse at 100 mg/kg, po
# Assay type: ADME, organism-based
# Set-up: dose 100 mg/kg, route oral
# Settings: plasma
# Outline: as §3
row,SMILES,AUC
1,CCCS(=O)(=O)Nc1ccc(F)c(C(=O)Nc2cnc3[nH]nc(OC)c3c2)c1F,664 µg·h/mL
2,CCCS(=O)(=O)Nc1ccc(Cl)c(C(=O)Nc2cnc3[nH]nc(OC)c3c2)c1F,50.7 µg·h/mL

# Test system: Mus musculus
# Assay: Toxicity in human COLO205 cells xenografted mouse assessed as change in body weight at 100 mg/kg, po administered QD for 17 days
# Settings: in vivo, 408 h
row,SMILES,Activity
1,CCCS(=O)(=O)Nc1ccc(F)c(C(=O)Nc2cnc3[nH]nc(OC)c3c2)c1F,Non-toxic
2,CCCS(=O)(=O)Nc1ccc(Cl)c(C(=O)Nc2cnc3[nH]nc(OC)c3c2)c1F,Non-toxic

# Test system: not listed separately
# Assay: Aqueous solubility of the compound in phosphate buffer at pH 7.4 after 24 hrs by HPLC analysis
# Assay type: physicochemical
# Settings: not given
row,SMILES,solubility at 24 h
1,CCCS(=O)(=O)Nc1ccc(F)c(C(=O)Nc2cnc3[nH]nc(OC)c3c2)c1F,9 µg/mL
2,CCCS(=O)(=O)Nc1ccc(Cl)c(C(=O)Nc2cnc3[nH]nc(OC)c3c2)c1F,2 µg/mL
3,CCCS(=O)(=O)Nc1ccc(F)c(C(=O)Nc2cnc3[nH]ccc3c2)c1F,4 µg/mL

# Test system: not listed separately
# Assay: Oral bioavailability in CD-1 mouse at 30 mg/kg as formulation of 25% SDD
# Assay type: ADME, organism-based
# Settings: in vivo
# Outline: as §1
row,SMILES,bioavailability
1,CCCS(=O)(=O)Nc1ccc(Cl)c(C(=O)Nc2cnc3[nH]nc(OC)c3c2)c1F,28%

# Biological target: T1, Serine/threonine-protein kinase B-raf
# Assay: Inhibition of B-Raf V600E mutant-mediated Erk phosphorylation in human MALME-3M cells after 1 hr by fluorescence analysis
# Assay type: cell-based
# Settings: not given
# Outline: as §5
row,SMILES,pIC50
1,CCCS(=O)(=O)Nc1ccc(F)c(C(=O)Nc2cnc3[nH]nc(OC)c3c2)c1F,7.72
2,CCCS(=O)(=O)Nc1ccc(Cl)c(C(=O)Nc2cnc3[nH]nc(OC)c3c2)c1F,7.70
3,CCCS(=O)(=O)Nc1ccc(F)c(C(=O)Nc2cnc3[nH]ccc3c2)c1F,7.03

# Test system: not listed separately
# Assay: Oral bioavailability in CD-1 mouse at 100 mg/kg as a solution in 40%PEG400/10%ethanol/50% water
# Assay type: ADME, organism-based
# Settings: in vivo
row,SMILES,bioavailability
1,CCCS(=O)(=O)Nc1ccc(F)c(C(=O)Nc2cnc3[nH]nc(OC)c3c2)c1F,51%
2,CCCS(=O)(=O)Nc1ccc(Cl)c(C(=O)Nc2cnc3[nH]nc(OC)c3c2)c1F,1.2%
